Compound activity deposited in PubChem BioAssay by several laboratories.
BB579 growth dn = chemicals that inhibit yeast BB579 growth in restrictive medium (lifespan-shortening candidates); S. cerevisiae BB579 growth, OD615, 48 h; inhibition, % at 10 µM; 140,000 tested, 0.51% active; AID 804;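 active means inhibition above a set limit, 3 SD over the mean compound inhibition, cut at about 44% in these data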
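Test system: DeaD yeast strain BB579 / Buffer or medium: restrictive glucose-based CSMM-D medium / Doses: single 10 µM dose / Schedule: 4 h cell preincubation, 48 h compound exposure, 30 °C humidified / Technique: culture absorbance at 615 nm / Controls: amphotericin B positive control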
RAM inhibit = inhibitors of the yeast RAM network; 190,000 tested, 1.8% active; S. cerevisiae dse1pr::URA3 reporter, 5-FOA growth OD615, 2 d; analog-sensitive cbk1-as2 kinase mutant strain; inhibition, % at 50 µM;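 active means inhibition above a set limit, 3 SD over mean compound inhibition, cut at about 8.4% in these data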;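 further: 0% = DMSO-only wells with no growth and 100% = 10 µM 1-NA-PP1 full growth; inhibition rescues growth on 5-FOA so higher OD means more RAM inhibition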
Yeast life ext = extends the lifespan of yeast | S. cerevisiae growth with nicotinamide, OD615; deaD strain in restrictive glucose medium | 130,000 tested, 0.68% active | inhibition of the nicotinamide effect, % at 10 µM;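 active means inhibition above a set limit, placed 3 SD over the median of all compounds, cut at about 26% in these data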;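 further: 0% = nicotinamide-treated wells and 100% = cells grown without nicotinamide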
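Test system: DeaD-strain S. cerevisiae / Buffer or medium: restrictive glucose medium / Also added: nicotinamide 1.5 mM / Doses: one concentration, 10 µM, DMSO 0.25% / Schedule: 48 h at 30 °C / Signal: OD615 measurement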
Measles CPE = protection of cells from measles virus. protection (pct of control), % at 4 µM. AID 841. Measles virus-infected cells, CPE protection, absorbance. 140,000 tested, 1.5% active; in the data active means protection mostly above about 24%, no sharp cut-off; inactive means mostly below about 26%
Active calls of the source: *; · = no result shown. Rows were chosen to be rich in hits. Some 3.8% of all compounds tested hit in one or more screens of this group.

SMILES	BB579 growth dn	RAM inhibit	Yeast life ext	Measles CPE
COc1ccc(NC(=S)N(Cc2cccnc2)Cc2cc3cc(OC)c(OC)cc3[nH]c2=O)cc1	·	8.6*	·	·
O=C(Cn1nc(-c2ccc3c(c2)OCCO3)ccc1=O)Nc1cccc(NC(=O)c2ccccn2)c1	·	4	·	·
COc1cccc(C2C(C(=O)c3cccs3)=C(O)C(=O)N2c2cc(C)on2)c1 (stereo not drawn)	-25	8	6	37*
CCOC(=O)c1c(NC(=O)C(Sc2ccccc2)c2ccccc2)sc(C(=O)N(C)C)c1C (stereo not drawn)	-21	10*	3	2
O=C(O)C1Cc2ccccc2CN1C(=O)CSc1nnc2ccccn12 (stereo not drawn)	·	-1	·	·
Cc1ccc(C(=O)N/N=C2/NC(=O)CC(C(=O)Nc3ccccc3)S2)cc1 (stereo not drawn)	9	4	-5	7
COc1ccc(S(=O)(=O)n2nc(OC(C)=O)cc2N)cc1	·	0	·	·
COCC(=O)Nc1cc(Cl)c(OC)cc1OC	-29	1	-4	6
CCc1ccc(C(=O)COC(=O)c2cc([N+](=O)[O-])ccc2NCCO)cc1	-43	10*	-2	10
O=[N+]([O-])c1cc(S(=O)(=O)N2CCCC2)ccc1N/N=C1/CCCc2ccccc21	-34	4	-1	9
Cc1ccc(/C=C2\Oc3cc(OC(=O)N4CCOCC4)ccc3C2=O)cc1	-29	7	-4	11
CCNC(=O)n1cc(-n2cncn2)c(-c2ccc(Cl)cc2)n1	·	-1	·	·
COC(=O)c1sc(S(=O)(=O)Nc2ccc(Br)cc2)c(C(=O)OC)c1C	-12	8.7*	42*	2
O=C(CCl)c1ccc(Cc2ncc(C(F)(F)F)cc2Cl)s1	-13	1	68*	5
O=C(NCc1ccc(Cl)cc1)C(=O)NCC1OCCN1C(=O)c1ccc(Cl)cc1 (stereo not drawn)	·	3	·	·
CCOc1ccccc1NC(=O)CCN(c1ccc(C)cc1)S(=O)(=O)c1ccccc1	-17	9.2*	-1	4
CCOC(=O)CC(NC(=O)Cn1nnc(-c2ccccc2F)n1)c1ccc(OC)cc1 (stereo not drawn)	·	9.7*	·	·
CCOC(=O)Cc1csc(/C(=N/O)C(N)=O)n1	-73	2	6	33*
O=C(c1cccs1)N1CCN(Cc2ccccc2[N+](=O)[O-])CC1	-19	0	-2	7
C=C(C)c1cccc(C(C)(C)NC(=O)Nc2ccc(Cl)cn2)c1	-35	11*	-2	25
Cc1cccc(COCC(Cc2ccccc2)N2CCN(C(=O)c3ccc(Cl)c(Cl)c3)CCC2=O)c1 (stereo not drawn)	-35	10*	16	2
Clc1ccc(CSc2ccc(-c3ccccn3)nn2)cc1	·	1	·	·
CCOc1nc(NC2CCCCC2)nc(NC(C)(C)C)n1	-2	-1	·	61*
CC(NCc1ccc(-c2ccccc2)cc1)C(O)c1ccccc1 (stereo not drawn)	7	-1	-5	2
COc1ccc(Cl)cc1NC(=O)COC(=O)c1cc(NS(=O)(=O)c2cccs2)ccc1O	-49	11*	3	6
SMILES	BB579 growth dn	RAM inhibit	Yeast life ext	Measles CPE
CSc1ccc(S(=O)(=O)Nc2ccc(S(=O)(=O)Nc3ccc(C)cc3)cc2)cc1	-36	8	0	2
CCOC(=O)C1C(=O)C(C(C)=O)C(=O)CC1CC(C)SCC (stereo not drawn)	-50	-2	93*	7
Cc1nn(C)c(C)c1CN(C)S(=O)(=O)c1ccc(F)cc1	5	-1	·	5
Cc1ccc(C(C2C(=O)CC(C)(C)CC2=O)C2C(=O)CC(C)(C)CC2=O)s1	-40	-1	34*	28
O=[N+]([O-])c1ccc(NCCCNS(=O)(=O)c2ccc(Cl)cc2)c(Cl)c1	-37	10*	-13	5
Cc1cc([N+](=O)[O-])ccc1NCc1ccccc1	-46	1	-11	29
Cc1nn(-c2ccccc2)c2c1C1(C(=O)N(C)c3ccccc31)C(C#N)=C(N)O2 (stereo not drawn)	-33	9.8*	0	5
Cc1cc(S(=O)(=O)N(Cc2ccccn2)Cc2ccco2)ccc1-n1cnnn1	-42	0	-13	5
CN(C)c1ccc(NC(=O)CSCc2nc3c(nnn3Cc3ccc(F)cc3)c(=O)[nH]2)cc1	-77	2	-3	9
CCCOc1ccc(-c2nc(C#N)c(N3CCN(C)CC3)o2)cc1	-3	0	-28	5
N#C/C(=C(/O)CN1CCCCC1)c1nc(-c2ccc(Cl)cc2)cs1	-43	2	11	81*
O=C(O)c1cc2cc(Cl)cc(Cl)c2oc1=O	-33	1	-26	4
COc1ccc(C(=O)NNC(=O)CCn2nnc(-c3ccc(C)cc3)n2)cc1OC	·	9.2*	·	·
Cc1cccc(C(=O)CC(=O)c2cc(Cl)ccc2O)c1	83*	-1	-6	0
CCOC(=O)Cn1c(-c2ccccc2)nc2ccccc2c1=O	-39	0	-21	8
CCN(CC)c1nc(-c2ccccc2)nc2c1sc(=S)n2CC	·	9.8*	·	·
CC1CCCN(c2ccc([N+](=O)[O-])cc2C(=O)c2ccccc2)C1 (stereo not drawn)	-27	9.6*	16	10
O=C(Nc1cccc(Cl)c1Cl)c1cc(S(=O)(=O)NCCc2ccccc2)ccc1F	-64	9.4*	8	22
O=C(CNS(=O)(=O)c1ccccc1)OCC(=O)c1ccc(OC(=O)c2ccccc2)cc1	3	4	-3	7
CN(C(=O)CSc1nnc(-c2cccs2)o1)C1CCS(=O)(=O)C1 (stereo not drawn)	·	-1	·	·
CC1=CC(C)(C)N(S(=O)(=O)c2ccc(F)cc2)c2ccc(C)cc21	-60	6	8	19
Cc1ccc(/C([O-])=C(/C(=S)NCCN2CCOCC2)[n+]2ccccc2)cc1[N+](=O)[O-]	·	2	·	·
CC1CCc2c(sc(NC(=O)c3ccccc3C(=O)O)c2C#N)C1 (stereo not drawn)	·	3	·	·
COc1ccc(C(=O)N2CCN(c3ccccn3)CC2)cc1	-42	0	-5	45*
CCOc1ccc(-n2c(=S)sc3c(=O)[nH]c(SCC(=O)NCC4CCCO4)nc32)cc1 (stereo not drawn)	-52	8.7*	9	10
SMILES	BB579 growth dn	RAM inhibit	Yeast life ext	Measles CPE
CC(=O)C1=NN(c2ccccc2)C2(S1)S/C(=C\c1ccccc1)C(=O)N2c1ccccc1 (stereo not drawn)	-65	3	-5	34*
COc1ccccc1C(=O)NCc1ccc(-c2nc3ccccc3s2)cc1	-17	9.1*	-4	5
CN1C(=O)CSC1=NC12CC3CC(CC(C3)C1)C2	0	2	53*	9
O=C(OCC(=O)N1CCCC1)c1ccc(NS(=O)(=O)c2cccs2)cc1O	·	3	·	·
Cc1cc([N+](=O)[O-])ccc1N(C)C	-43	2	3	15
O=S(=O)(c1ccc2ccccc2c1)N(CC1CO1)c1ccccc1 (stereo not drawn)	·	3	·	·
CC1Cc2nc(SCC(=O)Nc3ccc(F)cc3F)n(C)c(=O)c2S1 (stereo not drawn)	-7	-1	·	41*
O=C(O)C(Cc1ccccc1)N1C(=O)c2ccccc2C1=O (stereo not drawn)	6	1	-6	4
CNC(=O)NC1CCCc2ccccc21 (stereo not drawn)	-24	3	-16	23*
